Mdm2 MdmX PPI: human Mdm2/MdmX binding inhibition | O15151+Q00987 | SaOS-2 split-luciferase Mdm2/MdmX complementation, luminescence | inhibition, % at 8 µM | hit rate 3% among 330,000;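 active = inhibition of at least 50% at 8 µM in the primary screen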
Target sequence (O15151 whole entry, looked up): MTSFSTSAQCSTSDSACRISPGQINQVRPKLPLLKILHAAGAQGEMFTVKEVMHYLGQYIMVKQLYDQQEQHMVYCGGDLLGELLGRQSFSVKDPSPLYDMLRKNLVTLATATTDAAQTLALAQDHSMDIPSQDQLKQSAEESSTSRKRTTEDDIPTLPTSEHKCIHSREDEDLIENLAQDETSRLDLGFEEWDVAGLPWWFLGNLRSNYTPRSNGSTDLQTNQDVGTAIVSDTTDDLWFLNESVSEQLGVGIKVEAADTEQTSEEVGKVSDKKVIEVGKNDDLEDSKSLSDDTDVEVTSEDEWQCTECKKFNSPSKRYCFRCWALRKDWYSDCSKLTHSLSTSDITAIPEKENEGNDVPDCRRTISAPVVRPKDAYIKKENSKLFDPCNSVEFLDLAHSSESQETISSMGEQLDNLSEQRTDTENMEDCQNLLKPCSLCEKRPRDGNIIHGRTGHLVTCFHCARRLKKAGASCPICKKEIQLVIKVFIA
Target sequence (Q00987 whole entry, looked up): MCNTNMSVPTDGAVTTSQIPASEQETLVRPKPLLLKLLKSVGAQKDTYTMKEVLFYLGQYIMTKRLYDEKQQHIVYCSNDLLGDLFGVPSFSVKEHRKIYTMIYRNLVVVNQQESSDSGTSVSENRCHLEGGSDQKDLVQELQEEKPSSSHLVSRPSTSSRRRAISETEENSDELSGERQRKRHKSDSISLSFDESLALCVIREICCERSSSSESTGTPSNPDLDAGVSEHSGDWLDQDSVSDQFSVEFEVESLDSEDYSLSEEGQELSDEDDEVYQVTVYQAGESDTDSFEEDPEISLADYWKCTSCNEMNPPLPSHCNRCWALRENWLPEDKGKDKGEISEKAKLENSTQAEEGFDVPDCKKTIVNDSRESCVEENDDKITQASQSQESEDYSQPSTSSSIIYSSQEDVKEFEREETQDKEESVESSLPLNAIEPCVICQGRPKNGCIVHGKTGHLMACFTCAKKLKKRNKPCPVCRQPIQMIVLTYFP
SKKanGAS inh: blocks kanamycin growth of S. pyogenes SKKanGAS strain; BacTiter-Glo, 6 h; inhibition, % at 7.5 µM; hit rate 1.3% among 300,000;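 active = mean replicate score, as percent of positive control median, at least 50; inconclusive = mean below 50 but one replicate at or above 50; inactive = mean and every replicate below 50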;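 also: strain carries kanamycin resistance gene driven by streptokinase promoter and grows in 40 µg/ml kanamycin; loss of luminescence reflects streptokinase promoter inhibition or plain growth inhibition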
XBP1 UPR activ: activators of adaptive arm of unfolded protein response (XBP1); AID 463104; CHO-XBP1 luciferase reporter, IRE1-XBP1 UPR activation, luminescence; percent of tunicamycin response, DMSO as zero; activation, % at 20 µM; hit rate 0.33% among 330,000;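 active = versus positive control, 20 µM dose yields 30% or more activation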
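Test system: CHO-XBP1 luciferase reporter cells | Buffer or medium: Serum-containing F12 medium, 10% FBS | Schedule: 6 h compound exposure at 37 °C, 5% CO2 | Detection: Steady-Glo luciferase glow luminescence, 10 min after reagent addition | Read-out basis: Activation, % of tunicamycin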
UPR CHOP act: activators of apoptotic arm of unfolded protein response (CHOP); CHO-CHOP luciferase reporter, UPR activation, luminescence; percent of tunicamycin response over DMSO baseline; activation, % at 10 µM; hit rate 0.34% among 330,000;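 active = at 10 µM dose, activation of 40% or more, normalized to positive control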
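System: CHO-CHOP luciferase reporter cell line | Buffer or medium: F12 medium containing 10% fetal bovine serum | Doses: One dose, 10 µM in 0.5% DMSO | Times: 6 h compound exposure at 37 °C after overnight seeding | Signal: Luciferase luminescence | Read-out: % activation vs tunicamycin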
CSC inhib: blocks cancer stem cells. inhibition, % at 7.5 µM. cancer stem cell-like cells viability, luminescence. hit rate 1.1% among 300,000; in the data active = inhibition above about 75%; inconclusive = no clear call, values can overlap the other calls; tested in HMLE shEcad cells
Beta cell apopt: blocks beta cell apoptosis; INS-1E cytokine-induced death, ATP luminescence, 48 h; percent of positive-control rescue, neutral wells zero; protection from apoptosis, % (test concentration not listed); hit rate 0.8% among 300,000;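 active = Every replicate reaches about 75%, or at least half do and their mean reaches it too, limit read from the data; inconclusive = At least half of replicates reach the limit but their mean does not; inactive = Under half of replicates reach the limit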;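 also: higher means more ATP so stronger rescue from cytokine killing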
Mdm2 MdmX conf: human Mdm2/MdmX binding inhibition, confirmed. shares compounds with Mdm2 MdmX PPI. luminescent assay. AID 489028. inhibition, % at 8 µM. hit rate 55% among 10,000; in the data active = inhibition above about 40%
FLuc counter: full-length luciferase inhibition in Mdm2/MdmX counter-screen | shares compounds with Mdm2 MdmX PPI | SaOS-2 full-length luciferase counterscreen, luminescence | inhibition, % at 8 µM | hit rate 77% among 6,200;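 active = mean inhibition at 8 µM reaching about 37%, which flags the compound as non-specific, limit read from the data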;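 also: p53-null SaOS-2 cells with luciferase driven by a doxycycline-inducible promoter; compound on cells about two nights before reading with doxycycline added after day one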
Of the large screens only hits and unclear results are named; the others gave an inactive call (follow-up assays come after a bar, where shown). In the library only some 4.8% were active in any assay of this set; here they are far more common.

Cc1cnc(C(=O)OC(C)C(=O)Nc2ccccc2-c2ccccc2)cn1 (stereo not drawn)	none
COc1ccc(S(=O)(=O)N2CCCCC2)cc1NC(=O)COC(=O)c1ccco1	none (no result: SKKanGAS inh)
O=C(Nc1nc(-c2ccccn2)cs1)c1ccc(F)c(S(=O)(=O)N2CCOCC2)c1	Mdm2 MdmX PPI 76, Beta cell apopt 89 (no result: SKKanGAS inh, CSC inhib) | Mdm2 MdmX conf 86 | FLuc counter inactive
Cn1c(C(=O)NCc2cccs2)cc2oc3ccccc3c21	Mdm2 MdmX PPI 77 | Mdm2 MdmX conf 72 | FLuc counter inactive
CCOc1ccc(NC(=O)c2ccc(NC(=O)CSc3nc4ccccc4c(=O)[nH]3)cc2)cc1	Mdm2 MdmX PPI 56 | Mdm2 MdmX conf inactive
COc1cccc(N2CCN(C(=O)c3ccc(CS(=O)c4ccc(C)cc4)o3)CC2)c1 (stereo not drawn)	Mdm2 MdmX PPI 58 | Mdm2 MdmX conf 52 | FLuc counter 61
CC1C(=O)C(C)(C)C(=O)OC1c1ccccc1 (stereo not drawn)	none
COc1cc(CNCCCN2CCOCC2)cc(Br)c1OCc1ccc(Cl)cc1	Mdm2 MdmX PPI 69 | Mdm2 MdmX conf 45 | FLuc counter 59
N/C(Cc1ccc([N+](=O)[O-])cc1)=N\OC(=O)c1cccc(Br)c1	Mdm2 MdmX PPI 61 | Mdm2 MdmX conf inactive
Cc1ccc(-c2nc(P(=O)(c3ccccc3)c3ccccc3)c(N3CCOCC3)o2)cc1	none
O=C(O)c1cc(S(=O)(=O)Nc2ccc3c(c2)OCCO3)c(Cl)cc1Cl	Mdm2 MdmX PPI 54.9 | Mdm2 MdmX conf 42.4 | FLuc counter 66.9
CCN(CC)CCCN(C(=O)c1ccccc1C)c1nc(-c2ccc(OC)cc2)cs1	none
CC(=O)c1ccc(NC(=O)CSc2nc(C3CC3)nc3ccccc23)cc1	Mdm2 MdmX PPI 64 | Mdm2 MdmX conf inactive
CC(C)[C@H](NS(=O)(=O)c1ccccc1)C(=O)Nc1ccccc1N1CCOCC1	none (no result: SKKanGAS inh)
O=S(=O)(c1ccccc1)c1nnn2c1nc(NC1CCN(Cc3ccccc3)CC1)c1cc(Cl)ccc12	Mdm2 MdmX PPI 100 | Mdm2 MdmX conf inactive | FLuc counter 52
CC(/C=N/NC(=O)c1cccc([N+](=O)[O-])c1)=C\c1ccccc1	Mdm2 MdmX PPI 74.1 (no result: CSC inhib) | Mdm2 MdmX conf inactive
COc1ccc(NC(=O)c2ccco2)cc1NC(=O)COc1ccccc1[N+](=O)[O-]	Mdm2 MdmX PPI 78 | Mdm2 MdmX conf inactive
COc1cnc(-c2ccccn2)nc1Oc1ccc(F)cc1F	none
O=C(Cn1nnc(-c2ccccc2)n1)N/N=C/c1cc([N+](=O)[O-])ccc1O	Mdm2 MdmX PPI 53, SKKanGAS inh 101 | Mdm2 MdmX conf inactive
CC(C)(C)c1ccc(C(=O)NC(=O)CSc2n[nH]c(N)n2)cc1	none (no result: SKKanGAS inh, CSC inhib)
Cc1sc(NC(=O)c2ccco2)c(C(c2ccc(F)cc2)N2CCN(C)CC2)c1C (stereo not drawn)	Mdm2 MdmX PPI 53.5 | Mdm2 MdmX conf inactive | FLuc counter 73.7
Cn1c(C(=O)NCC2CCCO2)cc2oc3ccccc3c21 (stereo not drawn)	none
CC#CCN1c2ccccc2[C@]23C[C@@H](C(=O)OC)N(C(=O)c4ccc(Br)cc4)C2=NC(C(=O)OC)=C(C(=O)OC)[C@H]13	Mdm2 MdmX PPI 96 | Mdm2 MdmX conf 76 | FLuc counter 68
Cc1cc(C(=O)COC(=O)C2=COCCO2)c(C)n1-c1ccccc1	Mdm2 MdmX PPI 83 (no result: SKKanGAS inh) | Mdm2 MdmX conf 84 | FLuc counter inactive
O=C(NCC1CCCO1)c1c(O)c2cccc3c2n(c1=O)CC3 (stereo not drawn)	Mdm2 MdmX PPI 69 | Mdm2 MdmX conf 69 | FLuc counter 55
Cc1cc(/C=C2\SC(=O)NC2=O)c(C)n1-c1ccc(N(C)C)cc1	none
Cc1ccc(-n2cc(CN3CCC(CO)(Cc4cccc(C(F)(F)F)c4)CC3)cn2)cc1	Mdm2 MdmX PPI 84 | Mdm2 MdmX conf 48 | FLuc counter 69
CCCN(CCC)S(=O)(=O)c1ccc(C(=O)Nc2nnc(-c3cc(OC)cc(OC)c3)o2)cc1	Mdm2 MdmX PPI 51, SKKanGAS inh 102 (no result: Beta cell apopt) | Mdm2 MdmX conf inactive
O=C(Cc1coc2ccc3ccccc3c12)Nc1nnc(C2CC2)s1	Mdm2 MdmX PPI 74 | Mdm2 MdmX conf 83 | FLuc counter 38
CCc1nn(CC(=O)N2CCN(c3ccc(F)cc3)CC2)c(=O)c2cc3occc3n12	none
COc1nc(-c2ccccc2)ncc1S(=O)(=O)c1ccccc1	none
CN1C[C@H](C(=O)N[C@]2(C)O[C@@]3(O)[C@@H]4CCCN4C(=O)[C@H](Cc4ccccc4)N3C2=O)CC2c3cccc4[nH]cc(c34)C[C@H]21 (stereo partly drawn)	none (no result: SKKanGAS inh)
O=C(OCn1ncc(Br)c(Br)c1=O)c1ccc(F)cc1	Mdm2 MdmX PPI 99, Beta cell apopt 100 | Mdm2 MdmX conf 100 | FLuc counter inactive
Cc1nc2ccc(C(=O)N/N=C/c3cc([N+](=O)[O-])ccc3O)cc2[nH]1	none (no result: CSC inhib)
NNC(=O)Cn1c(-c2nonc2N)nc2ccccc21	none
O=[N+]([O-])c1ccc2ncnc(N3CCN(Cc4ccc5c(c4)OCO5)CC3)c2c1	Mdm2 MdmX PPI 74.0 | Mdm2 MdmX conf 65.0 | FLuc counter inactive
COc1ccc(C)cc1NC(=O)CN1C(=O)COc2ccc(S(=O)(=O)N3CCCCC3)cc21	none
COc1ccc(C(=O)Nc2ccc(NC(=O)c3ccccc3)cc2)cc1S(=O)(=O)N1CCOCC1	Mdm2 MdmX PPI 85.6 | Mdm2 MdmX conf inactive
CCOC(=O)c1ccc(NC(=O)Nc2ccc(Cl)cn2)cc1	none (no result: CSC inhib)
Nc1ccccc1C(=O)NNC1=C(C(=O)C(F)(F)F)CCC1	Mdm2 MdmX PPI 53 | Mdm2 MdmX conf 49 | FLuc counter 148
CCC(C)NCC(=O)Nc1ccc(-c2nc3cc(NC(=O)CNC(C)CC)ccc3o2)cc1 (stereo not drawn)	Mdm2 MdmX PPI 100 (no result: SKKanGAS inh) | Mdm2 MdmX conf 42 | FLuc counter inactive
S=C(Nc1ccccc1)Nc1nc2ccccc2n1CCOc1ccccc1	Mdm2 MdmX PPI 51, CSC inhib 98 | Mdm2 MdmX conf inactive
C/C(=N\NC(=O)COc1ccc(C(C)(C)C)cc1)c1cc2ccccc2o1	none
Cn1nc([N+](=O)[O-])nc1Sc1nnc(-c2ccccc2)o1	Mdm2 MdmX PPI 100 | Mdm2 MdmX conf 76 | FLuc counter 52
CC(C)=N/N=c1\scc(C)n1Cc1ccco1	none
